Three compounds from paper PMC6763203 (Molecular pharmaceutics, 2019) can be followed below.

Each structure is given as a SMILES string.

Data set [1] can be described thus: Hepatic microsome stability assay. It is filed as in vitro ADME, mouse.
The nature of data set [2]: Hepatic microsome stability assay. It is filed as in vitro ADME, human.
A short description of data set [3]: Plasma protein binding by equilibrium dialysis. It is filed as in vitro ADME, human. The conditions noted are these: 5 μM, 37 °C, 6 hours. The essentials:
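Equilibrium dialysis with test compound at 5 μM initial in the plasma chamber against PBS in the receiver chamber. Shaken at 37 °C for 6 h. Samples from both chambers were matrix-matched to 1:1 plasma:PBS and quantified by LC-MS/MS. Fraction bound = ([plasma] – [PBS]) / [plasma]. Run in triplicate.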
For orientation: Equilibrium dialysis compares concentrations on both sides of a semipermeable membrane.

The next data set deals with S. aureus ATCC 29213. Kind of data set: Prevention of biofilm formation, microtiter dish assay. The conditions noted are these: 2 μg/mL, 24 h. It is filed as cell-based, Staphylococcus aureus. The essentials: (§1)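 Static biofilm prevention assay with S. aureus ATCC 29213 or MRSA clinical isolates from local hospitals in central China. Strains were grown in TSB plus 1% glucose in 96-well tissue-culture plates with test compound (0.0125–8 μg/mL) for 24 h. Wells were washed with sterile water and stained with 0.1% (w/v) crystal violet. Stain was solubilised in 95% ethanol and read at 540 nm. Results are reduction in biofilm mass, from three independent experiments in triplicate.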

Data set [4] has as its system MRSA. The data set is described as above. The data set is classed as cell-based, Staphylococcus aureus. As to conditions: for inhibition of biofilm formation: 0.0125–8 μg/mL, 24 h. The essentials: as §1
Data set [5] concerns MRSA. Kind of data set: MRSA mouse peritonitis model. It is filed as in vivo. The conditions noted are these: for MRSA in blood or kidney of the survived mice: 14 days after administration.
The mark [6] stands for this setting: mouse, liver microsomes, pH 7.4.

In the case of `CCSC1CC(=O)C(C)(CCC(=O)Nc2c(O)ccc(C(=O)O)c2O)C2C3CC4CC12CC4(C)O3` (centres unmarked) [2t], the “Intrinsic Clearance” value in data set [1] (mouse liver microsomes 1 mg/mL, 1 μM compound) worked out at 46 µL/min/mg; in data set [2] (human liver microsomes), 32.0 µL/min/mg. For the same compound, the T1/2 in data set [1] (mouse liver microsomes 1 mg/mL, 1 μM compound, 37 °C) stood at 15.0 min. The “Plasma Protein Binding, Bound” value in data set [3] was 35.0%. In data set [3], the “Plasma Protein Binding, Free” value was 65.0%. Also, the “reduction of biofilm formation” value in the data set on S. aureus ATCC 29213 was “over 95%”. Besides, the “inhibition of biofilm formation” value in the data set on MRSA [4] is “dose-dependently inhibited”. In addition, the “MRSA in blood or kidney of the survived mice” value in the data set with MRSA [5] was “a significant number of MRSAs was still present”. In the data set on MRSA [5] (C57BL/6J mice, 50 mg/kg i.p. at 1 h and 5 h post infection, 14 days), this compound yielded a mice survival of 80%.

As usually defined, the half-life is the time needed for the level to fall by half in the phase considered. A low value points to fast loss. The microsomal CLint is a measure of how fast metabolising enzymes remove a compound, apart from limits set by blood flow. A higher microsomal CLint goes with rapid turnover. Take `CC12C[C@@]34C=CC(=O)[C@@](C)(CCC(=O)Nc5c(O)ccc(C(=O)O)c5O)C3[C@H](CC1C4)O2` (some centres unmarked) [PTM, platensimycin, reference compound]: in data set [1] (setting [6]), the half-life at 1 μM is 13.6 min and the microsomal CLint at 1 μM came to 51 µL/min/mg. This compound also came in with a microsomal CLint at 1 μM in data set [2] (human, liver microsomes, pH 7.4) of 14 µL/min/mg. Also, the “Plasma Protein Binding, Bound” value in data set [3] is reported as 66.0%. In addition, the “reduction of biofilm formation” value with S. aureus ATCC 29213 is listed as “over 95%”. Besides, in the data set on MRSA [4], the “biofilm reduction, comparison of PTM with PTM-2t” value is recorded as “reduced more biofilm from MRSA than PTM-2t” and the “inhibition of biofilm formation” value is “dose-dependently inhibited”.

Regarding `CN[C@H](CC(C)C)C(=O)N[C@H]1C(=O)N[C@@H](CC(N)=O)C(=O)N[C@H]2C(=O)N[C@H]3C(=O)N[C@H](C(=O)N[C@H](C(=O)O)c4cc(O)cc(O)c4-c4cc3ccc4O)[C@H](O)c3ccc(c(Cl)c3)Oc3cc2cc(c3O[C@@H]2O[C@H](CO)[C@@H](O)[C@H](O)[C@H]2O[C@H]2C[C@](C)(N)[C@H](O)[C@H](C)O2)Oc2ccc(cc2Cl)[C@H]1O` [vancomycin, reference compound], the “MRSA in blood or kidney of the survived mice” value in the data set on MRSA [5] is listed as “Only a few MRSA were present”.
